Assay results of several laboratories.
Protocols differ between the studies behind these lines.
Target: High affinity nerve growth factor receptor (NTRK1, Homo sapiens, UniProt P04629)
Mode: inhibitor

Compound	observed	technique	concentration	inhibition
CNCc1ccc(-c2cc(-c3nc(-c4ccc(S(=O)(=O)C(C)C)cc4)cnc3N)on2)cc1	enzyme activity		2 µM	32%
O=C(Nc1ccc2[nH]ncc2c1)c1cccc(NC(=S)Nc2ccc(C(F)(F)F)cc2)c1	enzyme activity	FRET	1 µM	58%
Cc1ccc(Nc2nccc(N(C)c3ccc4c(C)n(C)nc4c3)n2)cc1S(N)(=O)=O	enzyme activity		0.3 µM	16%
CNC(=O)c1cc2c(Oc3ccc(NC(=O)C4(C(=O)Nc5ccc(F)cc5)CC4)cc3)ccnc2cc1OC	enzyme activity	radiometric	1 µM	99%
CNC(=O)c1cc(Oc2ccc(NC(=O)Nc3ccc(Cl)c(C(F)(F)F)c3)cc2)ccn1	enzyme activity		10 µM	98%
COc1cc2ncnc(Nc3ccc(Oc4ccccc4)c(C)c3C)c2cc1OC	enzyme activity		1 µM	-1%
CN(C)C1CCN(CC#Cc2nn(C3CCCC3)c3nc(NCc4ccccc4)ncc23)C1 (stereo not drawn)	enzyme activity	FRET	10 µM	65%
COc1cc2nccc(Oc3ccc(NC(=O)c4c5n(n(-c6ccc(F)cc6)c4=O)CCCC5)cc3)c2cc1OC	enzyme activity		0.1 µM	63%
CC/C(=N\NC(=O)NCc1cccc(O)c1)c1ccc(O)c(C)c1O	enzyme activity		0.1 µM	3.3%
O=C(Nc1cccc(C(=O)Nc2ccc3[nH]ncc3c2)c1)Nc1ccccc1C(F)(F)F	enzyme activity	FRET	1 µM	51.3%
CCN(CC)CCNC(=O)c1c(C)[nH]c(/C=C2\C(=O)Nc3ccc(F)cc32)c1C	enzyme activity		0.3 µM	91%
O=C(Nc1ccc(C(F)(F)F)cc1)Nc1cccc(C(=O)Nc2ccc3[nH]nc(-c4ccccc4)c3c2)c1	enzyme activity	FRET	1 µM	17%
C=CC(=O)Nc1cc(Nc2nccc(Nc3cc(Cl)c(F)cc3C(C)(C)O)n2)c(OC)cc1N1CC[C@@H](N(C)C)C1	enzyme activity		1 µM	51%
O=C(Nc1ccc(Cl)cc1)Nc1cccc(C(=O)Nc2ccc3[nH]ncc3c2)c1	enzyme activity	FRET	1 µM	55.3%
CSc1nc(C)c(-c2ccnc(Nc3ccc(N4CCOCC4)cc3)c2)[nH]1	cell-free assay		10 µM	10.1%
